In the EternaBench riboswitch data:

Test system: MS2 coat protein
Assay: apparent Kd, MS2 coat protein; higher = weaker binding; RNA-MaP array; FMN 200 µM where present
Procedure, shortened: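 The apparent Kd is the median of filtered binding-curve fits, one per cluster, to green signal normalised to red-channel RNA signal and control-cluster median Fmax. The clusters were on Illumina sequencing chips, and stalled E. coli RNA polymerase had transcribed the designs on them. Titration used SNAP-549-labelled MS2 coat protein from 0.7 or 1.5 nM, doubling to 3 µM, without and then with constant ligand, in 100 mM Tris-HCl pH 7.5, 80 mM KCl, 4 mM MgCl2, BSA, DTT, yeast tRNA and Tween-20.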

[1] = designed as: OFF switch for flavin mononucleotide, no ligand
[2] = ligand present: flavin mononucleotide, designed as: OFF switch for flavin mononucleotide
[3] = designed as: ON switch for flavin mononucleotide, no ligand
[4] = ligand present: flavin mononucleotide, designed as: ON switch for flavin mononucleotide

Sequence	apparent Kd [1] [nM]	apparent Kd [2] [nM]	apparent Kd [3] [nM]	apparent Kd [4] [nM]
CGAGUGAUAGGAUAUACACCUUUUCAGAACAUGUGGCUGUUACAUGAGGAUCACCCAUGUAGAAGGAUCAAGCG	65.8	66.3		
UUGAGGUAGGAGAAGGACAGAGGCGGAAACACAAACAUGAGGAUCACCCAUGUAGGAUAUCCUAACUAACGAGGAUACCUCAAG	6.49	7.53		
ACAUACAUUCGAGGAUAUCGGUGAUUAAUUUUACGAGAAGGCGAUAAAAGAUAUAAAAUUUUAGACAUGAGGAUCACCCAUGUA			28.6	27.1
CGCGAACAGGUUAACAUGAGGAUCACCCAUGUGGACUCAUGGUAGGAUAUCGGGAAGGAGGAAACCGAGAAGGGCCGGUGAGCC			324	107
UUUUACUAGUAAGGAUAUACUAGCGAUUAGCUUGUAGAAGGUACAGUCUUAUGUAUAACAUGUUAACAUGAGGAUCACCCAUGU			62.1	34.5
GAACGUGAUGUAAGGAUAUGUAGCCAUCGAGGCGUAUAGAAGGUACAUGAGGAUCACCCAUGUGAGCUCGUUAU	36.7	44.6		
UUAGAAUUGCAAGGAUAUCUAAUUUAGAUAGUAAGAGAAGGUGCUUUAUAGUUACAUGAGGAUCACCCAUGUUUUUUUGUUUAU			35.1	27.3
CCUGUCGUAUGAGGAUAUGGUCAGCUUUGCUGACCAGAAGGCAUGUCAAUAGACAUGAGGAUCACCCAUGUAGUAAAGACAGGA			381	40.1
AGGAGAAAUGUAGGAUAUGGAUAUAUAUAUGGGCAAAGCGCAUAUAUAUAUCCAGAAGGACAUGAGGAUCACCCAUGUUUCCCU	11.8	13		
CUUUUGUGAGGAUAUCAGUGGUAAAACAAUAGUAUUACUACUGAGAAGGCACAUGAGGAUCACCCAUGUUCCUC	47.1	304		
UUCCUACAUGAGGAUCACCCAUGUCAGGAUAUCUCCUCACCGCGAAUGGGCAGUGAAUAGAGAAGGGACAGGAA	11.9	15.9		
AGGGAGUUAGGAUAUGCUGCUCGUCACUUGCGUGAUGAGUAGCAGAAGGAACAUGAGGAUCACCCAUGUAAAGA	34.9	28.8		
GCACCAUUGCAAGGAUAUCCUACAGAGGGUGCAGGAGAAGGUGCAUUGGUGAGACUAUAGGACAUGAGGAUCACCCAUGUACCG			68	32.7
GCGCUACAUGAGGAUCACCCAUGUGCGAACGCACGAGGAUAUGCAUGGGCUAAUGCUGGUGCAGAAGGCGUGGCGC			31.8	22.6
CCGACGAAAGUCGAACGAUGUAGCAGAAGGACAUGAGGAUCACCCAUGUCAGCUGUAACAGCCAUGUAGGAUAUGCUACAUCGC	4.16	5.51		
GGACGUCUCAUUAACAUGAGGAUCACCCAUGUCAAAAGACAUGAGGAUAUGGAUCCUAAUUGGAUCCAGAAGGCAUGGACGUCC			939	59.2
CGAAAAUUUCAGAAGGACCGAUUCCACAUGAGGAUCACCCAUGUCGAUGGUAGGAUAUGGAGUUGUGGACAGGGCGGAUGUUCC			46.3	8.39
ACACAUGAGGAUCACCCAUGUAGCUGGCGUCUGCACCAGCCACAGGAUAUACGGCAACACAAACCGUAGAAGGGUGAUAAACAC			56.3	27.3
UGAUCGAAAGAUCAUAGAUUCUGCUAGGAUAUGCAGAAGUUGCGCUUUACAUGAGGAUCACCCAUGUAGAAGGAGUAGAGUCUA	6.59	6.78		
GCCAGGAUGUAAGGAUAUGCUGAGGAAUACUCAGCAGAAGGUACAUGAGGAUCACCCAUGUAAUCCUAAUAAUAAUAACCUGGC	11.1	16.6		
CAGAAGUCAGGAUAUGCAUGGCGGGACUUGCGUCGUGGCGUGCAGAAGGGACAUGAGGAUCACCCAUGUGGAGA	138	224		
AAUUAAUUAAUACAUGAGGAUCACCCAUGUAAUUAUUAGAUCUAGGAUAUCAGCUCGUUUAGAGCUGAGAAGGAGAUCACAUGU			19.2	14.6
CGGUACUGAGGAUAUACAUGAGGAUCACCCAUGUGUUCUAGCUAGCGUACUGGCUAUUGUAGAAGGCGGUGCUG	17.5	99.8		
AAAAGGUCAGGAUAUGCGAGCGGCAGGGAGGCAGGUCGGUGGCAGAAGGGACAUGAGGAUCACCCAUGUUAAAA	35	34.1		
AUGCUAUACGAAGGAUAUGGUUACAUGAGGAUCACCCAUGUAAUUUUUGUGAUCUUGUUUAAGUUCCAGAAGGUCGUAUAGCUA	42.2	156		
CAGAAGUCAGGAUAUCCUGCUCGUCACUUGCGUGAUGAGUAGGAGAAGGGACAUGAGGAUCACCCAUGUAAAGG	144	411		
UCUGUUUUGCGAGGAUAUCGACCAUUCCUCUUAACAUGAGGAUCACCCAUGUGCUAAUCCUACAACGAGAAGGCGCUCAUACUC	250	348		
GAGGAACAUGAGGAUCACCCAUGUGAGGAUAUGCAUAGUGAGGUAGUAGAAGUUGAAUGCAGAAGGUACACUGA	42.2	32.2		

Sequence	apparent Kd [1] [nM]	apparent Kd [2] [nM]	apparent Kd [3] [nM]	apparent Kd [4] [nM]
CAUUAAUUGAUUAUUGUAUUUAUACAGGAUAUGUAACAUGAGGAUCACCCAUGUAUACAUGGGAAACAGAAGGGUAUUUAAAGA	34.7	25.3		
GGUACCAUCACAGGAUAUGCUUUCCAUUGGGAAGCAGAAGGGUGUAACAUGAGGAUCACCCAUGUGGUGCCAGGGCGUGAGCCU			217	15.2
CUUCUGUAAGGAUAUUGCGAUAAGCAUGACAUCGCCGGUCGCAAGAAGGUACAUGAGGAUCACCCAUGUGCGGU	161	152		
CUUUUAUUGGUCCAUUUUUUCUACAUGAGGAUCACCCAUGUGCAGGAUAUCGUGAUUAUUAUCAACGAGAAGGGCAGAUUCACG	29.8	78.4		
AGGCGUGCUGAGGAUAUACUACCGGUUGCGAUAGUAGAAGGUAGCACAUGAGGAUCACCCAUGUGGUCAGAUGC	24	64.6		
AAAUUUAACGAAGGAUAUGCUAACAUGAGGAUCACCCAUGUGUGCUUUGUGUUGCUGAAAUUGGAGCAGAAGGUCGUAUACAUA	95.4	145		
CAGUACUGAGGAUAUACAUGAGGAUCACCCAUGUGUUCCAGCUAGGAAACUAGCGAAAGUAGAAGGCAGUACUG	23.3	551		
UUAAAUCAUGUAGGAUAUGCAUGGCGAAGCUACGCAGAAGGACAUGAGGAUCACCCAUGUUAUAGCGUCCGAAUAAGGAUGCAA	90.7	199		
CCCUCAACAUGAGGAUCACCCAUGUAGGAUAUCGCUAUUGUAAUCAUGAAACAUGAUUACAAUAGCGAGAAGGACAUAUGCAAA	25.2	126		
GGAUCGAAAGUGAGGAUAUACCACUGGAUACAGUGGUAGAAGGCACAUGAGGAUCACCCAUGUCCUUACGAUCC	20.8	117		
UCGCCACAUGAGGAUCACCCAUGUCAGGAUAUCUAGAUGCGUCUUGAGCUCAAGCGCUGGAGAAGGGAUUGGGU	235	67.5		
GCGGCUCACAUGAGGAUCACCCAUGUUCGCAUAUUGUGAAACAGAAGGCGGACUCAGCGAUGGGCCGAGGAUAUGUUUCCCACA			124	25.8
GCUACGUCAGGAUAUCUGAUGUCUAACUUCGGUUAGACAUCAGAGAAGGGACAUGAGGAUCACCCAUGUAGCAA	93.5	122		
AACGCGUCAGGAUAUGCCAUAAAUUACCUAAUACAACCAUAGCAGAAGGGACAUGAGGAUCACCCAUGUAAAUA	32.1	25.2		
CACGGCGUAUCAGGAUAUGUGGGUGUCUGGACAUGAGGAUCACCCAUGUAAUCAGUAUUAGCCGUGCAGAAGGGAUCCGCUGUA			35.2	60.3
AAACCACAUGAGGAUCACCCAUGUAAAAAUAUGGGAGGAUAUCGGAAUAAAAUAAAGAAACGAGAAGGCCUAAAAA			153	35.9
GGAGGACAUGAGGAUCACCCAUGUGGAUGAACGCUAGGAUAUGCGUGCAGGAAGAGUGGAGCAGAAGGAGUGGGUU			28.2	23.2
UGGUACUAGGGAGGAUAUGGGAAGAUACAUGAGGAUCACCCAUGUUUAAGAAUGCCGAGAGGCAACUAGAAGGUCCUAGUACCU			628	38.2
AAGGGUACUUUCGGAACGACAUGAGGAUCACCCAUGUAGACUGAGGAUAUCUACUACUAAGGACGGGAGAAGGCAGUGUAAUGU	18.1	17.8		
UAGAAUCGAGGAUAUACAUGAGGAUCACCCAUGUGUGGCCAUACGGUGUGGUCGUCAGGUAGAAGGCGAUUAUA	34.4	14.6		
UUAGUUACGGGAGGAUAUGUCACCCUGGGUCACAUGAGGAUCACCCAUGUGACAGAAGGCCCAAUUAUGGUGCCCAGGGCGCCU	5.84	22.8		
GUCAGCUCGUGAGGAUAUAGAACACUGCUUCGGCAGUGUAUUAAGAUCACAUGAGGAUCACCCAUGUAGAAGGCACGAGCUGAU	5.12	9.33		
AUAUACUUUCGAGGAUAUCGGUGAUAAAUUUUACGAGAAGGCGAUAAAAGAUAUAAUCUUAUAGACAUGAGGAUCACCCAUGUA			30.3	28
UUUUUGUGAGGAUAUCAGUAGUAGAACAAUAGUACUACUACUGAGAAGGCACAUGAGGAUCACCCAUGUUUCUC	50.2	294		
GCGGUACAUGAGGAUCACCCAUGUCAGGAUAUCCGCUGUUUGUCGAUUGGCAGGCGGUGGAGAAGGGACCUCGC	97.5	98.5		
UGGAUGUGGGUUCCACAUGAGGAUCACCCAUGUACCGAUGAGAGAAGGCGCGCUGGUUCCCAGGGCGAGGAUAUCUACAUUCAA	5.63	14.2		
CAUCAGUCUGUGAGGAUAUUGGUCGAGUGACUUAUUAAGAAGGCACAUGAGGAUCACCCAUGUGGGAAGUCAGG	24.3	26.6		
